Results: PubChem BioAssay AID492988 (Johns Hopkins Ion Channel Center, 2010)
Results filed as inconclusive are left out. Calls of active or inactive are those of the source.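 The calls were made as follows: active = duplicate-averaged calcium signal falling below the mean of the agonist-only control wells less 5 SD; inactive = the rest, inconclusive results apart.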

Test system: Transient receptor potential cation channel subfamily C member 4 (TRPC4beta), mouse
Experiment: blockers of DAMGO-driven mouse TRPC4 calcium entry – cell-based, HEK293 TRPC4beta/mu-opioid, Fluo-4 calcium flux, single concentration, SAR follow-up (AID 492988)
Settings: DAMGO-evoked Fluo4 calcium flux, at 10 µM, stronger effect = higher value
In short: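 Material: HEK293 cells stably expressing TRPC4beta plus mu-opioid receptor | Reagent: DAMGO mu-opioid agonist, submaximal dose then ECmax dose | Doses: Single concentration per test compound | Times: Compound 110 s, submaximal DAMGO 110 s | Detection: Fluo4 calcium-sensitive dye fluorescence, calcium flux | Measure: Peak-minus-trough fluorescence over baseline, integrated ratio, mean % inhibition | Replicates: Duplicates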

inhibition	Structure (SMILES)
-82.8% (inactive)	COc1ccc(N2CCN(c3cc(C)c4ccccc4n3)CC2)cc1
91.6%	Cc1cc(N2CCC(C)CC2)nc2ccccc12
61.2%	CCN(CC)c1cc(C)c2ccccc2n1
44.1%	Cc1ccnc(N2CCCC2)c1
42.6%	Cc1cc(N2CCOCC2)nc2ccccc12
90%	Cc1cc(N2CCCCC2)nc2ccccc12
39.7% (inactive)	FC(F)(F)c1cc(N2CCCCC2)nc2ccccc12
11.7% (inactive)	Cc1cc(N2CCC(N3CCOCC3)CC2)nc2ccccc12
72.2%	COc1ccccc1N1CCN(c2cc(C)c3ccccc3n2)CC1
42% (inactive)	Cc1cc(N2CCN(c3ccccc3C#N)CC2)nc2ccccc12
-249% (inactive)	Cc1cc(N(C)CCN(C)C)nc2ccccc12
50.8%	Cc1ccnc(N2CCCCC2)c1
91.3%	Cc1cc(N2CCCC2)nc2ccc(F)cc12
69.3%	Cc1cc(N2CCCC(O)C2)nc2ccccc12 (centres undefined)
-51.3% (inactive)	Cc1cc(N2CCN(CC3CCCO3)CC2)nc2ccccc12 (centres undefined)
90%	Cc1cc(N2CCC[C@@H]2C)nc2ccccc12

inhibition	Structure (SMILES)
38% (inactive)	Cc1ccnc(N2CCCC2)n1
79.9%	c1ccc(-c2cc(N3CCCC3)nc3ccccc23)cc1
70.1%	Cc1cc(N2CCCC2)nc2c(C)cccc12
38.2% (inactive)	Cc1ccnc(N2CCCCC2)n1
-10.6% (inactive)	FC(F)(F)c1cc(N2CCCC2)nc2ccccc12
84.9%	Cc1cc(N2CCCC2)nc2ccccc12
6.42% (inactive)	Cc1cc(N2CCN(c3ncccn3)CC2)nc2ccccc12
46.4%	Cc1cc(N2CCCCC2)nc2c(C)cccc12
93%	Cc1ccc2nc(N3CCCC3)cc(C)c2c1
32.4% (inactive)	Cc1cc(N2CC(C)CC(C)C2)nc2ccccc12 (centres undefined)
91.5%	CCc1ccc2nc(N3CCCC3)cc(C)c2c1
72.9%	Cc1cc(N2CCCCC2)nc2ccc(F)cc12
63%	Cc1cc(N2CCOc3ccccc32)nc2ccccc12
24.5% (inactive)	COCCN(C)c1cc(C)c2ccccc2n1
55.9%	c1ccc(-c2cc(N3CCCCC3)nc3ccccc23)cc1
29.5% (inactive)	Cc1cc(N2CCN(c3ccncc3)CC2)nc2ccccc12

Structure (SMILES)	inhibition
Cc1cc(N2CCN(C)CC2)nc2ccccc12	-157% (inactive)
Cc1cc(N2CCNCC2)nc2ccccc12	-292% (inactive)
